Assay [1] deals with Adenosine receptor A2a (Rattus norvegicus) (UniProt P30543). The experiment in a line: (§1) Displacement of specific [3H]-CGS- 21680 binding to Adenosine A2A receptor in rat striatal membranes. The class given is cell membranes. Also on record: concentration or dose not given beside the values. As to conditions: Membrane, concentration not given here. An outline of the steps: (§2)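 Rat striatal membranes labelled with [3H]CGS 21680 for A2A binding. Adenosine deaminase (3 units/mL) was present during membrane preparation, during a 30 min preincubation at 30 °C, and during radioligand incubation. Competitors were dissolved in DMSO and diluted in buffer (DMSO ≤2%).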

Assay [2] is filed under the species Rattus norvegicus. Put plainly: Ratio of the binding affinities against rat A3 receptor / rat A3 receptor, Ki(rA1) / Ki (rA3). An outline of the steps: (§3)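 Ratio of Ki values from binding assays. For A3, [125I]AB-MECA (final 0.3 nM) bound membranes of HEK-293 cells expressing human A3 (clone HS-21a) or CHO cells expressing rat A3, in Tris/Mg2+/EDTA buffer at pH 8.0. For rat A1, [3H]R-PIA bound cerebral cortex membranes, with adenosine deaminase (3 units/mL) present, including a 30 min preincubation at 30 °C.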

For assay [3], the target named is T1, Adenosine receptor A1 (Rattus norvegicus) (UniProt P25099).
T1 sequence (whole entry): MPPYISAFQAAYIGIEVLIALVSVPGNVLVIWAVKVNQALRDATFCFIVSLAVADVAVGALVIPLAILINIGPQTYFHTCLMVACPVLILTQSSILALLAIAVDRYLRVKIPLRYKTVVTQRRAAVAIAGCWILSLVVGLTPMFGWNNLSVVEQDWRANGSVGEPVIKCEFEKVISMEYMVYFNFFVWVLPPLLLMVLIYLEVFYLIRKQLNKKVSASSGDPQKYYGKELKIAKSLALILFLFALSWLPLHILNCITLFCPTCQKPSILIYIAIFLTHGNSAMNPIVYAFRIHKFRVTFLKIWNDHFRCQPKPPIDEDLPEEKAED
The experiment in a line: (§4) Displacement of specific [3H]-CGS- 21680R-PIA binding to Adenosine A1 receptor in rat brain membranes. The conditions noted are these: concentration not given here. The class given is cell membranes. Put shortly:
(§5)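 A1 binding used [3H]R-PIA on rat cerebral cortex membranes. Adenosine deaminase (3 units/mL) was included in membrane preparation, in a 30 min preincubation at 30 °C, and throughout radioligand incubation. Competitors were DMSO stocks diluted in buffer, with DMSO never above 2%.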

Assay [4] is filed under the species Rattus norvegicus. The experiment in a line: Ratio of binding affinities for rat A1 receptor against human A3 receptor, [Ki(rA1) / Ki (hA3)]. An outline of the steps: as §3
Assay [5] has as its target T2, Adenosine receptor A3 (Rattus norvegicus, UniProt P28647).
T2 sequence (P28647 whole entry): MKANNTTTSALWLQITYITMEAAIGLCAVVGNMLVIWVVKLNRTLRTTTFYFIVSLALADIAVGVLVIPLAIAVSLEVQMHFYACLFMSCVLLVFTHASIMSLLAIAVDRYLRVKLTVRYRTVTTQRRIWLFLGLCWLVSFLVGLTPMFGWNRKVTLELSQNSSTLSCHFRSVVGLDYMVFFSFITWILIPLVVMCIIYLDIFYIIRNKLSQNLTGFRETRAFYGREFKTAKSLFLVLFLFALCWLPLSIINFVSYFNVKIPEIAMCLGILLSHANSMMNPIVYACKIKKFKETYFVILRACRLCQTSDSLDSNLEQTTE
Put plainly: (§6) Displacement of specific [125I]AB-MECA binding at rat Adenosine A3 receptor stably expressed in CHO cells. In kind it is cell-based.

Assay [6] is filed under the species Rattus norvegicus. Put plainly: Ratio of the binding affinities against rat A3 receptor / human A3 receptor, Ki(rA1) / Ki (hA3). An outline of the steps: as §3
Assay [7] deals with T3, Adenosine receptor A3 (Homo sapiens) (UniProt P0DMS8).
T3 sequence (whole entry): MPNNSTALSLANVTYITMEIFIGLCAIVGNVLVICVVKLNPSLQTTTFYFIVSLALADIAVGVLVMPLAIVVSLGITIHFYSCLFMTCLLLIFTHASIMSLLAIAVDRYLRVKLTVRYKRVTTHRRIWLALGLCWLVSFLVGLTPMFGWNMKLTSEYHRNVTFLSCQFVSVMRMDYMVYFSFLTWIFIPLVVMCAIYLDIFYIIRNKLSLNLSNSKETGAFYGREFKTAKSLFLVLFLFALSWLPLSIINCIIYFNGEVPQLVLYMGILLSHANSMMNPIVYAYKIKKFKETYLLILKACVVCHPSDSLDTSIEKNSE
Put plainly: (§7) Displacement of specific [125 I]AB-MECA binding at human Adenosine A3 receptor expressed in HEK cells. As to conditions: HEK293. The class given is cell-based.

A further assay deals with Adenosine receptor A2a (Rattus norvegicus, UniProt P30543). Put plainly: Inhibition of [3H]-CGS- 21680 binding to Adenosine A2A receptor in rat striatal membranes. In kind it is cell membranes, Membrane.
Assay [8] addresses T4, Adenosine receptor A1 (Rattus norvegicus, UniProt P25099).
T4 sequence (P25099 whole entry): T1 sequence (whole entry)
Described as §4. In kind it is cell membranes. The conditions noted are these: in the assay text read “[3H]R-PIA” for “[3H]-CGS- 21680R-PIA”. An outline of the steps:
as §5

The target of assay [9] is T5, Adenosine receptor A3 (Rattus norvegicus) (UniProt P28647).
T5 sequence (whole entry): T2 sequence (P28647 whole entry)
The assay is described as §6. The class given is cell-based. An outline of the steps:
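Membranes from CHO cells stably expressing rat A3 receptor (0.3 mg protein/mL) were incubated with [125I]AB-MECA (final 0.3 nM) and test compound in 50 mM Tris, 10 mM Mg2+, 1 mM EDTA, pH 8.0. Compounds were dissolved in DMSO, with DMSO never exceeding 2%. At least five competitor concentrations spanning 3 orders of magnitude were tested. Nonspecific binding was defined with R-PIA. Bound ligand was collected by filtration over GF/B filters; n = 3-5.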

Assay [10] has as its target T3, Adenosine receptor A3 (Homo sapiens). The assay is described as §7. In kind it is cell-based. The conditions noted are these: HEK293; concentration not given here. Put shortly: (§8)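 Membranes from HEK-293 cells stably expressing human A3 receptor (clone HS-21a), or from CHO cells stably expressing rat A3 receptor (rat: n = 3-5), in 50 mM Tris, 10 mM Mg2+, 1 mM EDTA, pH 8.0. Membranes at 0.3 mg protein/mL with [125I]AB-MECA at 0.3 nM final. Nonspecific binding defined with R-PIA. Competitors were dissolved in DMSO (≤2% final) and tested at ≥5 concentrations spanning 3 log units. Bound ligand was separated by GF/B filtration with three buffer rinses; Ki was derived.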

In assay [11] the target is Adenosine receptor A2a (Rattus norvegicus) (UniProt P30543). Described as §1. The class given is cell membranes. The conditions noted are these: Membrane. Put shortly:
as §2

Assay [12] concerns the target T6, Adenosine receptor A3 (Homo sapiens, UniProt P0DMS8).
T6 sequence (P0DMS8 whole entry): T3 sequence (whole entry)
Described as §7. The class given is cell-based, HEK293. Put shortly:
as §8

Assay [13] has as its target T3, Adenosine receptor A3 (Homo sapiens). The experiment in a line: Displacement of specific[125 I]AB-MECA binding at human Adenosine A3 receptor expressed in HEK cells at 10 e-4M. The class given is cell-based. As to conditions: HEK293.
Assay [14] addresses Adenosine receptor A2a (Rattus norvegicus) (UniProt P30543). The experiment in a line: Displacement of specific [3H]-CGS- 21680 binding to Adenosine A2A receptor in rat striatal membranes at 10 e-5M. The class given is cell membranes. The conditions noted are these: Membrane.
Assay [15] deals with T4, Adenosine receptor A1. The experiment in a line: Displacement of specific [3H]R-PIA binding to Adenosine A1 receptor in rat brain membranes.
In assay [16] the target is Adenosine receptor A2a (Rattus norvegicus) (UniProt P30543). The experiment in a line: Displacement of specific [3H]-CGS- 21680 binding to Adenosine A2A receptor in rat striatal membranes at 10 e-4M. In kind it is cell membranes. As to conditions: Membrane.

The structures appear in SMILES notation. A value given as a limit tells only on which side of the number the result lay.

Sequence of Adenosine receptor A2a (P30543 whole entry): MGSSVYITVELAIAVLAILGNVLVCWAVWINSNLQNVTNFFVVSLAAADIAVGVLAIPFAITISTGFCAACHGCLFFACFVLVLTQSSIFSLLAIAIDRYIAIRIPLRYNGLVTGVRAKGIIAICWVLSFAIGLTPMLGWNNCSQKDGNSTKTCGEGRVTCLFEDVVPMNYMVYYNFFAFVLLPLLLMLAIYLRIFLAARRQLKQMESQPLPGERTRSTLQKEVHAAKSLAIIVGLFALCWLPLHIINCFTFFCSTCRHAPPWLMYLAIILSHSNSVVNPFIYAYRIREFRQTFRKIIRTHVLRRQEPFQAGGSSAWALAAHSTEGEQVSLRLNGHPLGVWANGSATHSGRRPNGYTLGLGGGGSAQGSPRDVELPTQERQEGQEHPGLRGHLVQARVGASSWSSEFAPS
Sequence of Adenosine receptor A2a (Rattus norvegicus) (P30543 whole entry): as above

By inhibition is commonly meant the percentage by which the read-out fell short of the control. One may read the Ki as a dissociation constant, usually derived from enzyme kinetics or from competition with a known ligand. The pKi is the Ki on a negative log10 scale, so that one unit is a factor of ten. On to `CCCOC(=O)c1c(CCC)c(C(=O)SCC)c(CC)[n+](C)c1-c1ccccc1`, for which the inhibition in assay [1] and in assay [3] was less than 10% throughout. Further, the Ratio in the assay listed under Rattus norvegicus [2] was more than 23; in the assay listed under Rattus norvegicus [4], more than 50; in the assay listed under Rattus norvegicus [6], 2.1. Besides, on Adenosine receptor A3 [5], the inhibitory constant (Ki) was determined as 4.26 µM. This compound displayed a negative-log Ki (pKi) in assay [7] of 5.59.
For `CCCOC(=O)c1c(-c2ccccc2)nc(CCF)c(C(=O)SCC)c1CCC`, the results for the Ki (on Adenosine receptor A2a; at Adenosine receptor A1 [8]; in [9]) were 30.8 µM, 19.8 µM and 0.26 µM, respectively. Further, the Ratio was 76 in the assay listed under Rattus norvegicus [2] and less than 1 in the assay filed under Rattus norvegicus [6]. Besides, the inhibition in [10] came out at 15%.
In assay [11], `CCOC(=O)c1c(-c2ccccc2)nc(CC)c2c1CCCNC2=O` gave a Displacement of less than 10%. The Ki on Adenosine receptor A1 [8] was found to be 5.79 µM; on Adenosine receptor A3 [12], 1.99 µM. In [7], this compound came in with a pKi of 5.7.
As to `CCCOC(=O)c1c(-c2ccccc2)nc(CC)c2c1CCOC2=O`, the inhibition in assay [1] was 20%; in assay [10], less than 10%. In addition, the affinity at Adenosine receptor A1 [8] corresponds to a Ki of 11.2 µM.
Consider `CCOC(=O)c1c(-c2ccccc2)nc(CC)c(C(=O)SCC)c1CCCN1C(=O)c2ccccc2C1=O`, for which the Displacement in assay [13] stood at 28%; in assay [11] it was 10%. The Ki on Adenosine receptor A1 [8] is 5.24 µM.
As to `CCCOC(=O)c1c(-c2ccccc2)nc(CC)c(C(=O)SCC)c1CCCF`, the Ki came out at 27.4 µM at Adenosine receptor A2a, 8.09 µM at Adenosine receptor A1 [8], 0.0599 µM at Adenosine receptor A3 [12] and 0.9 µM at Adenosine receptor A3 [5]. Further, the Ratio came to 9 in the assay listed under Rattus norvegicus [2], 140 in the assay listed under Rattus norvegicus [4] and 15 in the assay listed under Rattus norvegicus [6]. In [7], this compound gave a pKi of 7.22.
The compound `CCCOC(=O)c1c(-c2ccccc2)nc(CC)c(C(=O)SCC)c1CC` showed a Displacement in assay [14] of 10%. The Ratio came to 42 in the assay filed under Rattus norvegicus [2], 820 in the assay listed under Rattus norvegicus [4] and 22 in the assay listed under Rattus norvegicus [6]. Further, the pKi in assay [7] came to 8.08.
As to `CCNC(=O)c1c(C)nc(-c2ccccc2)c(C(=O)OCC)c1CC`, the inhibition in assay [1], in assay [3] and in assay [10] was less than 10% each time.
In the case of `CCCOC(=O)c1c(-c2ccccc2F)nc(CC)c(C(=O)SCC)c1CCC`, the Ki on Adenosine receptor A1 [15] is 13.5 µM; at Adenosine receptor A2a, 8.63 µM; on Adenosine receptor A3 [12] it was 0.023 µM. Also, in the assay filed under Rattus norvegicus [4], the Ratio amounted to 590. The pKi in assay [7] was 7.64.
`CCCCCCSC(=O)c1c(CC)nc(-c2cccc(Cl)c2)c(C(=O)OCCC)c1CC`: the Ki at Adenosine receptor A1 [15] was 113 µM; at Adenosine receptor A3 [12], 0.22 µM. Further, in assay [16], the Displacement was 10%. Besides, the Ratio in the assay listed under Rattus norvegicus [4] came out at 510. For the same compound, in assay [7], the pKi turned out to be 6.66.
For `CCCOC(=O)c1c(-c2ccccc2)nc(CCO)c(C(=O)SCC)c1CCC`, the Ki is 29.1 µM on Adenosine receptor A2a and 5.94 µM at Adenosine receptor A1 [8]. The compound further displayed an inhibition in [10] of 16%.
With `CCCOC(=O)c1c(-c2ccccc2)nc(CC)c(C(=O)SCCCF)c1CCC`, in assay [11], the Displacement is less than 10%. The Ki was 12.6 µM at Adenosine receptor A1 [8], 0.0828 µM on Adenosine receptor A3 [12] and 0.156 µM on Adenosine receptor A3 [5]. In addition, the Ratio was found to be 81 in the assay listed under Rattus norvegicus [2], 150 in the assay filed under Rattus norvegicus [4] and 1.9 in the assay listed under Rattus norvegicus [6]. Further, the pKi in [7] worked out at 7.08.
Regarding `CCCOC(=O)c1c(-c2ccccc2)nc(CC)c(C(=O)SCCOC2CCCCO2)c1CCC` (stereo not drawn), the inhibition is less than 10% in assay [1] and 18% in [3]. Further, the Ki at Adenosine receptor A3 [12] was determined as 0.517 µM.
For `CCCc1c(C(=O)SCC)c(CCSC(C)=O)nc(-c2ccccc2)c1C(=O)OCC`, the Ki is 13.2 µM at Adenosine receptor A1 [15] and 0.193 µM on Adenosine receptor A3 [12]. The compound also displayed an inhibition in assay [1] of 30%. The Ratio in the assay listed under Rattus norvegicus [4] turned out to be 68. The compound also yielded a pKi in assay [7] of 6.71.

(Values after ChEMBL document CHEMBL1132588, “Synthesis, CoMFA analysis, and receptor docking of 3,5-diacyl-2, 4-dialkylpyridine derivatives as selective A3 adenosine receptor antagonists” (J Med Chem, 1999).)
